# Sampled rows, rich in hits. Any-hit rate of the full collection: about 4.9%.
# NPY1 pot ag: potentiators or agonists of human neuropeptide Y receptor Y1. 220,000 tested, 0.37% active. AID 1304. P25929. activation, % at 3.6 µM. NPY-Y1 expressing cells, potentiator/agonist activation; in the data active means activation above about 33%, passing the limit was not always enough;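 further: cells stimulated with NPY at EC10 then isoproterenol at EC100; 0% = low agonist plus stimulus and 100% = saturating agonist plus stimulus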
# NPY-Y1 antag: NPY-Y1 (human) receptor antagonism | 200,000 tested, 1% active | HEK293-CNG Y1 cells, membrane potential fluorescence; NPY at EC95, then isoproterenol | inhibition, % at 3.6 µM | P25929;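 active means inhibition above the campaign mean inhibition of all tested compounds plus 3 SD, cut at about 20% in these data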;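 further: 0% = DMSO wells given NPY plus isoproterenol and 100% = isoproterenol alone without NPY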
#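 Material: Y1- and CNG-channel-expressing HEK293 cells / Probe or stimulus: NPY 25 nM then isoproterenol 1 µM plus Ro 20-1724 25 µM / Doses: 3.6 µM single dose, DMSO 0.4% / Schedule: compound incubation 1 h at room temperature, readout 45 min post-stimulation / Signal: membrane potential fluorescence / Benchmarks: isoproterenol-only wells as full block versus NPY-plus-isoproterenol wells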
# WT yeast gro inh: growth inhibition of WT yeast, mitochondrial fusion screen. mitochondrial fusion phenotypic screen, WT strain. inhibition, % at 10 µM. 190,000 tested, 2.1% active; in the data active means inhibition above about 58%; tested in S. cerevisiae
# NPY-Y2 PAM-ag: potentiators or agonists of human neuropeptide Y receptor Y2 | P49146 | cells expressing NPY-Y2, potentiator/agonist read-out | activation, % at 3.6 µM | 220,000 tested, 0.45% active | AID 1359; in the data active means activation above about 27%;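 further: cells stimulated with NPY near EC25 plus isoproterenol at EC100; 0% = vehicle plus submaximal agonist and 100% = vehicle plus saturating agonist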
# Target sequence (P49146 whole entry, looked up): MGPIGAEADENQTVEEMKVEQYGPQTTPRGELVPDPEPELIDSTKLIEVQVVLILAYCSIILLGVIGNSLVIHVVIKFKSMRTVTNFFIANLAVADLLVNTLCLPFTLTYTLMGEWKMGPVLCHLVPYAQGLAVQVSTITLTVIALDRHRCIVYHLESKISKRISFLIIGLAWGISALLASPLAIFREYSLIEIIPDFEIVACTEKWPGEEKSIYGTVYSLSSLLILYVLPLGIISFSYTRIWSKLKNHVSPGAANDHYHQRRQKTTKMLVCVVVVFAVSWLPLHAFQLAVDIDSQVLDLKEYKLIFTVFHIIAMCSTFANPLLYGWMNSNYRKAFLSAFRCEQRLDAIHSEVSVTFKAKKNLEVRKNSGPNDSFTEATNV
# NPY Y2 blocker: blocks the human neuropeptide Y Y2 receptor; NPY-Y2 expressing cells, antagonist mode; 140,000 tested, 0.99% active; inhibition, % at 2.7 µM; P49146; in the data active means inhibition above about 17%;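 further: 0% = vehicle with agonist challenge and 100% = reference antagonist with challenge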
# RAM inhibit: blocks the yeast RAM network | S. cerevisiae dse1pr::URA3 reporter, 5-FOA growth OD615, 2 d; analog-sensitive cbk1-as2 kinase mutant strain | inhibition, % at 50 µM | 190,000 tested, 1.8% active;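 active means inhibition above a set limit, 3 SD over mean compound inhibition, cut at about 8.4% in these data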;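 further: 0% = DMSO-only wells with no growth and 100% = 10 µM 1-NA-PP1 full growth; inhibition rescues growth on 5-FOA so higher OD means more RAM inhibition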
# * = called active by the depositor; . = no result shown.
SMILES,NPY1 pot ag,NPY-Y1 antag,WT yeast gro inh,NPY-Y2 PAM-ag,NPY Y2 blocker,RAM inhibit
FC(F)(F)c1cccc(Sc2nc(-c3ccccc3)nnc2C(F)(F)F)c1,-8.3,0.2,-9.3,8.1,0.1,8.6*
c1ccc(-n2nnnc2SCc2cccc(CSc3nnnn3-c3ccccc3)n2)cc1,-25.0,4.4,6.1,-13.7,4.8,8.9*
O=C(COc1ccc(Br)cc1)c1ccc2c(c1)CCCC2,-43.2,18.6,21.7,-19.6,16.2,2.4
Cn1c(N)c(S(=O)(=O)c2ccc(Br)cc2)c2nc3ccccc3nc21,21.1,-5.3,-12.4,24.3,-1.6,9.7*
CCn1nc(NC(=O)c2ccccc2)c2cc3cccc(C)c3nc21,6.2,.,.,4.1,.,.
Cc1nc2c3ccccc3nc(NNC(=O)CCC(=O)NCCC(C)C)n2n1,-39.2,2.2,6.7,11.8,1.5,9.2*
CCOc1ccc(NC(=O)CSc2nnc(C)n2Cc2ccccc2)cc1,-29.5,-1.3,-17.7,-10.7,6.3,1.8
COCC(C)n1c(SCc2nc3ccccc3c(=O)[nH]2)nc2ccccc2c1=O (configuration not stated),15.9,4.6,2.9,-5.5,.,0.5
COc1ccc(-c2ccc(=O)n(CC(=O)N3CCN(c4ccccc4OC)CC3)n2)cc1,10.0,0.8,13.6,-0.5,-0.5,.
Cc1ccc(NC(=O)Nc2nnc(CSCCOc3ccc(Cl)cc3)s2)cc1,-1.9,0.8,0.7,6.3,1.6,3.1
CC1CCc2c(sc(NC(=O)COC(=O)c3ccc(O)cc3)c2C#N)C1 (configuration not stated),-3.1,10.1,96.5*,1.8,.,3.7
CC1CC(=O)NN=C1c1ccc(N(C)C)c([N+](=O)[O-])c1 (configuration not stated),-88.1,78.0*,-7.5,-43.4,94.5*,0.5
CCOC(=O)/C(C(N)=NCC(C)C)=C(/O)c1ccccc1,-11.8,3.1,1.3,4.6,0.4,0.3
CCC1CCCCN1C(=O)COc1cc(=O)n(C)c2ccccc12 (configuration not stated),-1.1,6.2,2.6,-14.6,0.5,2.2
C=CCn1c(-c2cc3c(s2)CCC(CC)C3)n[nH]c1=S (configuration not stated),-5.9,1.3,74.2*,-3.6,.,3.1
CC(OC(=O)c1oc2ccccc2c1COc1ccccc1)C(=O)NC(N)=O (configuration not stated),-3.1,-7.7,-22.6,3.2,.,3.5
Cc1ccc(C(=O)N2c3ccccc3NC(=O)C2C)cc1 (configuration not stated),0.2,-4.8,7.1,0.9,.,2.2
COc1ccc(CCN(Cc2cccs2)S(=O)(=O)c2ccc(S(=O)(=O)N3CCCCCC3)cc2)cc1OC,-24.9,8.9,3.4,-4.8,5.0,7.0
O=C(O)C1Nc2c(O)cccc2C2C=CCC12 (configuration not stated),2.9,2.0,-0.9,-0.5,0.3,4.8
CCc1ccc2ncc(S(=O)(=O)c3ccc(C)c(C)c3)c(N3CCCC3)c2c1,-30.1,12.4,72.2*,-0.4,10.4,0.1
CC(C)CNC(=O)C1CC(=O)OC12CCCCC2 (configuration not stated),-4.1,5.2,8.4,-16.2,2.4,0.1
c1ccc(C(c2ccccc2)c2noc(CN3CCN(CC4CC4)CC3)n2)cc1,16.8,2.5,-7.9,2.1,.,-0.4
Cc1ccc(S(=O)(=O)N(Cc2ccccc2)Cc2ccco2)cc1,-12.8,2.9,76.0*,-8.5,-1.0,1.1
COc1cc2c(cc1NC(=O)C(C)OC(=O)c1ccc(S(=O)(=O)Nc3ccccc3Cl)cc1)oc1ccccc12 (configuration not stated),-1.4,3.1,14.2,-14.2,.,11.0*
O=C(c1ccccc1)c1nn(-c2ccccc2)c2nnc(Cc3ccccc3)c(=O)n12,-128.4,37.6*,18.3,-53.3,28.6*,3.5
SMILES,NPY1 pot ag,NPY-Y1 antag,WT yeast gro inh,NPY-Y2 PAM-ag,NPY Y2 blocker,RAM inhibit
CCOC(=O)/C(=C\c1cccnc1)C(=O)c1cc(C(C)=O)c(Nc2ccccc2)s1,-16.3,8.2,83.6*,-12.7,7.5,2.5
CC(=O)Nc1nc(C(=O)O)cs1,0.9,0.1,17.3,-4.9,.,0.8
CC(C)Cn1cnc2c(c(-c3ccccc3)c(-c3ccccc3)n2Cc2ccco2)c1=N,3.6,40.2*,42.7,3.0,76.2*,2.3
Cc1ccc(Cn2cc(C(=O)c3ccc(F)cc3)c(=O)c3cc4c(cc32)OCCO4)cc1,-18.3,7.2,9.8,12.9,8.5,10.3*
NNC(=O)c1ccc(-c2cccc([N+](=O)[O-])c2)o1,-5.6,-2.0,-0.5,-6.2,.,1.4
CC(C)CCN1CCN(Cc2cc(F)ccc2-n2cccn2)CC1CCO (configuration not stated),-4.8,9.6,-11.0,-1.6,.,-0.6
CC(C)N1C(=O)CCC1C(=O)N1CCN(c2ccc(F)cc2)CC1 (configuration not stated),12.3,.,.,-16.7,.,.
FC(F)(F)c1cc(-c2ccccc2)nc(-n2cc(Cl)cn2)n1,-10.8,8.5,-1.3,-12.4,.,2.9
Cc1cccc(-c2nnc(SCC#N)n2-c2ccccc2)c1,1.8,-10.6,11.6,10.1,-2.2,1.3
Cc1onc(-c2ccccc2Cl)c1C(=O)N1C=CC(C(F)(F)F)=NCC1,11.0,5.8,13.9,-7.2,6.6,1.1
O=C1CCCCC1C(Nc1ccc(Br)cc1)c1ccccc1 (configuration not stated),18.9,-8.0,65.4*,-2.0,-2.4,4.4
CCN(CC)S(=O)(=O)c1ccc(OC)c(NC(=O)c2cn(CC)c3nc(C)ccc3c2=O)c1,7.6,-4.2,4.2,-0.1,.,-0.2
Cc1cc(C)nc(NS(=O)(=O)c2ccc(N3C(=O)C4C5C=CC(C5)C4C3=O)cc2)n1 (configuration not stated),-18.1,0.5,-5.8,4.2,1.5,0.4
Cn1nc(C(=O)OCc2ccccc2F)c2ccccc2c1=O,-33.6,-3.9,14.2,-2.3,.,1.7
CCOc1ccc(/C=N/OCC(=O)NC(c2ccccc2)c2ccccc2)cc1,-27.8,9.7,27.3,-3.4,2.1,10.5*
CC(C)CC(=O)O/N=C1\C(=O)N(Cc2ccc(Cl)cc2)c2ccc([N+](=O)[O-])cc21,16.9,-9.0,2.8,31.3,3.1,8.4*
O=C(NCCC1=CCCCC1)C(c1ccccc1)c1ccccc1,-7.8,27.7*,11.9,5.4,11.8,1.6
COc1cc(CNC2CCCC2)cc(Cl)c1OCc1ccccc1Cl,-17.0,-5.3,19.5,-5.1,3.3,-0.1
O=C(CSc1ccc2ccccc2n1)NCCC1=CCCCC1,-7.8,7.9,9.5,-11.8,6.5,8.6*
Cc1cc(C)c(C(=O)COC(=O)CCNS(=O)(=O)c2c(Cl)cccc2Cl)cc1C,-13.4,3.8,37.3,-10.9,5.8,10.3*
COC(=O)[C@@]1(Cc2ccc(OC)cc2)[C@@H]2C(=CC(=O)[C@H]2CC(=O)C(=O)N(C)C)CN1C(=O)c1ccccc1,-59.4,13.9,-10.9,-16.1,1.8,3.6
O=C(CSCc1cccc(CSCC(=O)Nc2ccc3ccccc3c2)n1)Nc1ccc2ccccc2c1,-5.7,3.4,8.7,-8.1,-3.7,7.0
CC1CCC/C(=N\NC(=S)NCc2ccccc2)C1 (configuration not stated),1.9,6.0,14.7,-6.5,3.6,2.2
